Screening data from PubChem BioAssay.
The sample as a whole holds a higher share of hits than the screen did.
HSF1 inhib = HSF1 inhibition | NIH3T3-HGL HSE-luciferase, MG132-induced, luminescence 8 h; stronger effect = lower value | 300,000 compounds, 0.77% hits | activity change, negative = inhibition, % at 7.5 µM (by protocol) | AID 2098;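 active means more than half of replicate wells show activity change below -50%, luminescence cut by over half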;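 further: luciferase reports HSF-1 transcriptional activity via heat shock element; 0% = median of DMSO wells and -100% = zero luminescence signal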
T cruzi repl = T. cruzi replication inhibition; 300,000 compounds, 1.4% hits; T. cruzi beta-gal in NIH3T3, luminescence, 90 h; AID 1885; inhibition, % (no concentration beside the values);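 active means mean inhibition across valid replicates above about 55%, limit read from the data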;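 further: signal also drops with host cell toxicity which is not excluded here; 0% = plate median of DMSO wells and 100% = zero luminescence signal; higher percent means less beta-gal luminescence so fewer parasites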
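System – NIH/3T3 host cells with β-galactosidase reporter T. cruzi · Doses – single 50 nL compound addition per well in DMSO · Reagent – 5000 T. cruzi trypomastigotes/well · Medium – Low-serum DMEM with 2% FBS · Timing – ≥90 h infection period, 3 h prior cell attachment · Evaluation – parasite load inhibition, % · Technique – GalScreen luminescence, 60 min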
Hsp70 act = transcriptional activators of Hsp70; activation, % at 10 µM; 200,000 compounds, 0.04% hits; AID 1203; HeLa Hsp70 promoter luciferase reporter, luminescence; scaled: vehicle 0, proteasome-inhibitor control 100%;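 active means activation above the mean across all tested compounds plus 3 SD, cutoff set per campaign, cut at about 5.5% in these data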;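 further: 100% = MG132 at 30 µM as the positive control and 0% = DMSO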
HSF-1 act = increases HSF-1 driven luciferase reporter signal | NIH3T3-HGL HSF-1 luciferase reporter, MG132, 8 h; 100% = twice DMSO control signal | activation, % at 9 µM | 300,000 compounds, 1.7% hits | AID 504408;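 active means mean replicate activation of at least 50% with a set share of replicates each reaching 50%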;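 further: 0% = median of the neutral control wells and 100% = twice that signal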
L major viab = inhibitors of Leishmania major promastigote growth; Leishmania major promastigotes, resazurin fluorescence viability; AID 1063; inhibition, % at 10 µM; 200,000 compounds, 9% hits; in the data active means inhibition above about 50%;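 further: promastigotes grown with compound for 44 hours at 28 °C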
Starred values were filed as active, the others as inactive; / = no result given.

SMILES	HSF1 inhib	T cruzi repl	Hsp70 act	HSF-1 act	L major viab
Cc1ccc(/C=N/NC(=O)CNC(=O)c2ccc(S(=O)(=O)N(C)C)cc2)cc1	-5.3	-19.6	-0.3	-7.6	48.3
Fc1ccc(-c2cn(-c3ccccc3)c3[n+]2CCS3)cc1	-11.9	-10.7	/	-5.4	/
CC(C)N1CCC2(CC1)N=C(c1ccc3c(c1)OCO3)CC(c1cc(Cl)ccc1O)N2 (centres undefined)	-1.8	5.9	0.3	31.4	100.5*
CC(C)(C)NC(=O)/C(=C\C=C\c1ccccc1)NC(=O)c1ccc([N+](=O)[O-])cc1	-3.1	15.4	-0.1	-2.3	3.7
CC(NC(=O)CCN1C(=O)c2ccccc2C1=O)c1ccccc1 (centres undefined)	-2.4	-12.3	/	17.0	/
O=C(Nc1nnc(S(=O)(=O)N2CCCCCC2)s1)c1ccccc1Cl	-69.9*	-12.6	/	-78.0	/
O=c1cc(CN2CCN(Cc3ccccc3)CC2)c2cc(Cl)ccc2o1	11.7	43.0	-0.2	15.8	-2.1
CC(=O)Nc1ccc(NC(=O)c2cc([N+](=O)[O-])cc([N+](=O)[O-])c2)cc1	-2.7	55.4*	/	-3.8	/
Cc1ccccc1-c1nc(CS(=O)(=O)CC(=O)NCCCN2CCN(C)CC2)c(C)o1	2.7	-2.6	/	-6.6	/
COc1ccc2sc(C)[n+](C)c2c1	-3.3	-8.0	-0.3	1.3	0.1
O=C1c2[nH]nc(-c3ccccc3O)c2C(c2ccc(F)cc2)N1Cc1ccco1 (centres undefined)	-3.0	-3.0	-0.2	2.2	94.4*
NC(=O)c1ccccc1N1CCCCC1	-2.3	-7.2	/	-7.9	/
Cc1ccsc1CN1CCC(C(=O)NCc2ccccc2Cl)CC1	8.2	10.1	-0.2	-4.6	91.7*
COc1cccc(NC(=S)N2CCn3cccc3C2c2cccnc2)c1 (centres undefined)	9.4	76.2*	-0.3	13.7	88.0*
NCCc1nnc(SCc2ccc(F)cc2)o1	39.8	-16.9	-0.4	64.3*	-0.6
Cc1nnsc1C(=O)N/N=C/c1ccc2ccccc2c1O	-12.5	54.7*	-0.1	-12.7	100.0*
N#Cc1nc(-c2cccc(Cl)c2)oc1N1CCC(C(N)=O)CC1	-9.2	4.7	/	-12.5	/
COC(=O)C1=CN(c2ccc(OC)cc2)C=C(C(=O)OC)C1c1ccc([N+](=O)[O-])cc1	0.8	60.2*	/	18.5	/
CCOC(=O)c1cc(-c2ccccc2)n(CCC(=O)O)c1C	3.5	6.6	-0.3	1.6	-6.6
Cc1c(N(C)S(=O)(=O)c2cccc(C(=O)NC(C)C)c2)c(=O)n(-c2ccccc2)n1C	22.9	-7.6	/	62.2*	/
CCN1CCN(c2nc(-c3ccccc3)nc3ccccc23)CC1	-4.5	-2.2	-0.2	-3.4	16.0
CCOC(=O)c1c(NC(=O)C(Sc2ccccc2)c2ccccc2)sc(C(=O)N(C)C)c1C (centres undefined)	-1.2	-1.6	-0.2	-11.5	98.4*
COc1ccc(C(=O)/C=C/c2cn(CC(O)CN3CCOCC3)c3ccccc23)cc1 (centres undefined)	/	/	-0.2	/	37.4
COc1cc(Cl)ccc1OCc1cc(C(=O)N2C[C@H]3CC[C@H]2C3)no1	15.8	1.5	/	46.9	/
O=C(CSc1ncnc2c1nnn2Cc1ccc(F)cc1)NC1CCCCC1	2.3	78.8*	0.1	32.0	8.3
SMILES	HSF1 inhib	T cruzi repl	Hsp70 act	HSF-1 act	L major viab
COc1ccc(OC)c(/C(O)=C/C(=O)C(=O)Nc2ccccc2OC)c1	-0.3	13.2	0.0	0.8	95.5*
CCc1ccc(/C=N/NC(=O)C(=O)NCCCN2CCOCC2)cc1	-1.3	-17.3	-0.2	-9.5	-5.7
COc1ccc(CNC(=O)c2ccc(Cn3cc(Cl)cn3)o2)cc1	3.7	-7.4	/	39.1	/
CCOC(=O)c1c(CN2CCC(C)CC2)n(C)c2cc(Br)c(OC)cc12	59.0	24.2	/	94.0*	/
Cc1nc2c3ccccc3n(Cc3ccccc3F)c2s1	1.0	4.5	0.0	15.8	55.9*
COc1ccc(C(=O)Oc2ccc(C(C)=O)cc2)c(OC)c1	24.5	-10.2	-0.2	59.7*	-9.7
CCC(C)[C@H](NC(=O)N1CC(=O)Nc2ccccc21)C(=O)N[C@H](C(=O)O)c1ccccc1 (some centres undefined)	-2.8	-5.7	/	8.8	/
Cc1c(Cl)cccc1NC(=S)N(CCN(C)C)C(C)c1ccco1 (centres undefined)	0.2	-8.9	/	-14.4	/
O=C(/C=C/NNC(=O)c1ccccc1)c1ccc(Br)cc1	24.0	5.5	-0.1	60.3*	2.3
Cc1cccc(N2CCN(C(=O)Cn3sc4nc(C)cc(C)c4c3=O)CC2C)c1 (centres undefined)	-9.1	40.8	0.1	-24.4	-14.4
Cn1c(/C=N/c2nc3ccccc3[nH]2)nc2ccccc21	/	/	0.0	/	100.4*
COc1ccc(C(=O)N2CCN(C3CCN(Cc4ccccc4)CC3)CC2)cc1OC	-3.2	9.1	-0.3	-7.9	15.5
CC(CCc1ccccc1)NC(=O)CN1CCc2ccccc2C1 (centres undefined)	51.2	-4.1	-0.1	93.6*	12.2
CCN(CC)CCCOC(=O)C1(c2ccccc2)CCCC1	10.6	22.5	-0.4	42.4	99.1*
O=C(Nc1ccc2nc(-c3cccs3)c(-c3cccs3)nc2c1)NC1CC1	9.1	36.9	-0.2	32.1	63.8*
CCOC(=O)CCN(Cc1cccs1)S(=O)(=O)c1ccc(Cl)cc1	0.5	2.7	-0.1	1.9	96.8*
OCCCNc1cc(-c2ccnc(Nc3cccc(Cl)c3)n2)ccn1	-58.3*	50.0	/	-65.9	/
CCOC(=O)C1(CCOc2ccccc2)CCN(Cc2ccc(OCC)c(CO)c2)CC1	-3.6	38.3	/	9.5	/
COc1ccccc1C(=O)NC(CCSC)C(=O)NCC(c1cccs1)N1CCOCC1 (centres undefined)	5.9	7.3	/	-15.7	/
COC(=O)Cn1c(=NC(=O)c2ccc(S(=O)(=O)N3CCc4ccccc4C3)cc2)sc2cc(OC)ccc21	/	-4.2	-0.1	/	87.5*
Cc1ccccc1C(=O)NC(=S)NCCN1CCOCC1	-4.5	8.2	0.1	5.2	82.9*
O=C(O)c1ccc(Cl)c(S(=O)(=O)NC(Cc2ccccc2)C(=O)O)c1 (centres undefined)	-6.9	-3.8	-0.4	-18.5	-6.0
FC(F)(F)c1cccc(OCCN2CCN(Cc3ccccc3)CC2)c1	-1.2	38.7	-0.1	-10.0	76.2*
COC(=O)C1Cc2ccccc2CN1S(=O)(=O)c1ccc(F)cc1 (centres undefined)	-0.1	-8.7	/	-0.6	/
O=C(CC(c1ccccc1)c1ccco1)Nc1nccs1 (centres undefined)	-3.5	9.1	-0.2	-2.6	-3.7
SMILES	HSF1 inhib	T cruzi repl	Hsp70 act	HSF-1 act	L major viab
CN1CCN(c2oc(COc3ccc(-c4ccccc4)cc3)nc2C#N)CC1	9.1	76.7*	-0.5	2.4	9.8
CC(OC(=O)C1CC(=O)N(Cc2ccccc2)C1)C(=O)Nc1cccc(C#N)c1 (centres undefined)	-4.4	-10.4	/	-1.8	/
COc1ccc(NC(=O)CN(c2ccc([N+](=O)[O-])cc2)S(=O)(=O)c2ccccc2)c(OC)c1	0.3	1.7	-0.3	0.7	74.7*
COc1cc(CN2CCC(C(=O)N3CCCC(C)C3)CC2)cc(OC)c1O (centres undefined)	-6.0	9.3	-0.3	-5.6	-3.1
O=S(=O)(Nc1ccc(Cl)cc1)c1ccc2c(c1)CCO2	8.8	16.7	/	2.9	/
Cc1cc(C)n2c(Br)c(CSc3nc4ccccc4s3)nc2n1	2.9	6.8	0.2	-12.8	3.3
